# ChEMBL document CHEMBL5678805, “Intermittent administration of MEK inhibitor GDC-0973 plus PI3K inhibitor GDC-0941 triggers robust apoptosis and tumor growth inhibition” (Cancer Res, 2012)
# Activity calls are given as the source filed them. No cut-off for these calls is given here.
# Key:
# Aurora kinase A = Aurora kinase A (Homo sapiens, UniProt O14965); test: Inhibition of AuroraA (unknown origin)
# [1] = biological target: Serine/threonine-protein kinase Chk1 (Homo sapiens, UniProt O14757); test: Inhibition of CHK1 (unknown origin)
# [2] = biological target: RAF proto-oncogene serine/threonine-protein kinase (Homo sapiens, UniProt P04049); test: Inhibition of cRAF (unknown origin)
# [3] = biological target: G protein-coupled receptor kinase 5 (Homo sapiens, UniProt P34947); test: Inhibition of GRK5 (unknown origin)
# Insulin receptor = Insulin receptor (Homo sapiens, UniProt P06213); test: Inhibition of insulin receptor (unknown origin)
# [4] = biological target: Tyrosine-protein kinase Lyn (Homo sapiens, UniProt P07948); test: Inhibition of Lyn (unknown origin)
# [5] = Antitumor activity against human MOLM16 cells harboring FLT3 T227M mutant xenografted in mouse assessed as tumor growth inhibition at 2.5 mg/kg, po; type: functional, MOLM-16; conditions: read-out: TGI
# Summary of the method: (§1)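 Human tumor xenografts in mice were dosed orally at the indicated mg/kg. Tumor volume was measured with calipers as (L×W×W)/2. %TGI = 100 × [1 − (AUC treatment/d)/(AUC vehicle/d)], using the area under the fitted tumor-growth curve per day for each dose group relative to vehicle.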
# [6] = Antitumor activity against human LS174T-HM7 cells xenografted in mouse assessed as tumor growth inhibition at 10 mg/kg, po; type: functional; conditions: read-out: TGI
# Summary of the method: (§2)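 Single-agent dose ranging in human tumor xenograft mice at 2.5, 5 or 10 mg/kg oral. Tumor volume was measured by caliper as (L×W×W)/2. %TGI = 100×[1 − AUC(treatment/d)/AUC(vehicle/d)] from the fitted growth curve per dose group, relative to vehicle.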
# LoVo = test: Antitumor activity against human LoVo cells harboring KRAS G13D/CDKN2A P48L/FBXW7 R505C/MSH2/SMO G16_L17insLL/A324T/NF1 R1276Q/Y1607fs17/APC1114 mutant xenografted in mouse assessed as tumor growth inhibition at 5 mg/kg, po; type: functional; conditions: read-out: TGI; summary of the method: as §2
# [7] = Antitumor activity against human A2058-X1 cells harboring BRAF V600E/PTEN L112Q/V175/TP53 V274F mutant xenografted in mouse assessed as tumor growth inhibition at 5 mg/kg, po; type: functional; conditions: A2058-X1, read-out: TGI; summary of the method: as §2
# EBC-1 = test: Antitumor activity against human EBC-1 cells harboring MET amp and EGFR G719S/L858R mutant xenografted in mouse assessed as tumor growth inhibition at 10 mg/kg, po; type: functional; conditions: read-out: TGI; summary of the method: as §2
# NCI-H460 = test: Antitumor activity against human NCI-H460 cells harboring KRAS Q61H/PIK3CA E545K/LKB1 Q37/CDKN2A mutant xenografted in mouse assessed as tumor growth inhibition at 2.5 mg/kg, po; type: functional; conditions: read-out: TGI; summary of the method: as §1
# SK-OV-3 = test: Antitumor activity against human SK-OV-3 cells harboring FBXW7 R505L and CDKN2A mutant xenografted in mouse assessed as tumor growth inhibition at 10 mg/kg, po; type: functional; conditions: read-out: TGI; summary of the method: as §1
# NCI-H2122 [8] = test: Antitumor activity against human NCI-H2122 cells xenografted in mouse assessed as reduction in ERK phosphorylation at 1 to 10 mg/kg, po administered for 3 days and measured at 24 hrs by Western blot analysis; type: functional; parameters: scale not given: the % may be the effect or the level left; conditions: time 96 hrs
# Summary of the method: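 NCI-H2122 xenograft mice received 3 daily oral doses of 1, 3, 5 or 10 mg/kg. Tumors were collected 2, 8 and 24 h after the last dose, pulverized on dry ice and lysed. Lysates were run on 4–12% SDS-PAGE and transferred to nitrocellulose. p-ERK1/2 and t-ERK1/2 bands were quantified on an Odyssey imager and expressed relative to vehicle-treated mice (0 h).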
# RPMI-7951 = test: Antiproliferative activity against human RPMI-7951 cells assessed reduction in cell viability incubated for 4 days in presence of 4-(2-(1H-indazol-4-yl)-6-((4-(methylsulfonyl)piperazin-1-yl)methyl)thieno[3,2-d]pyrimidin-4-yl)morpholine by celltiter-glo assay; type: functional; conditions: time 4 day
# Summary of the method: (§3)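 4-day CellTiter-Glo viability read-out on melanoma lines, cells exposed to increasing concentrations of each inhibitor alone and in combination.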
# [9] = Antiproliferative activity against human SK-MEL-23 cells assessed reduction in cell viability incubated for 4 days in presence of 4-(2-(1H-indazol-4-yl)-6-((4-(methylsulfonyl)piperazin-1-yl)methyl)thieno[3,2-d]pyrimidin-4-yl)morpholine by celltiter-glo assay; type: functional; conditions: time 4 day; summary of the method: as §3
# SK-MEL-28 = test: Antiproliferative activity against human SK-MEL-28 cells assessed reduction in cell viability incubated for 4 days in presence of 4-(2-(1H-indazol-4-yl)-6-((4-(methylsulfonyl)piperazin-1-yl)methyl)thieno[3,2-d]pyrimidin-4-yl)morpholine by celltiter-glo assay; type: functional; conditions: time 4 day; summary of the method: as §3
# [10] = Antitumor activity against human A375.X1 cells xenografted in mouse assessed as tumor growth inhibition at 3 mg/kg, po administered once a day for 21 days in presence of 4-(2-(1H-indazol-4-yl)-6-((4-(methylsulfonyl)piperazin-1-yl)methyl)thieno[3,2-d]pyrimidin-4-yl)morpholine; type: functional; conditions: A375.X1, 504 h, time 21 day, read-out: TGI
# Summary of the method: (§4)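 Human tumor xenografts in mice. Drugs given orally, as single agents or combined with the PI3K inhibitor. Schedules were daily (QD) or every third day (Q3D) over 21 days. Tumor volume was measured by caliper as (L×W×W)/2. %TGI = 100×[1 − AUC(treatment/d)/AUC(vehicle/d)] from fitted growth curves, with group means. Tumor lysates were immunoblotted for pS6.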
# A2058 [11] = test: Antitumor activity against human A2058 cells xenografted in mouse assessed as tumor growth inhibition at 6 mg/kg, po administered once a day for 21 days in presence of 4-(2-(1H-indazol-4-yl)-6-((4-(methylsulfonyl)piperazin-1-yl)methyl)thieno[3,2-d]pyrimidin-4-yl)morpholine; type: functional; conditions: A2058, 504 h, time 21 day, read-out: TGI; summary of the method: as §4
# NCI-H2122 [12] = test: Antitumor activity against human NCI-H2122 cells xenografted in mouse assessed as tumor growth inhibition at 5 mg/kg, po administered once a day for 21 days in presence of 4-(2-(1H-indazol-4-yl)-6-((4-(methylsulfonyl)piperazin-1-yl)methyl)thieno[3,2-d]pyrimidin-4-yl)morpholine; type: functional; conditions: NCI-H2122, 504 h, time 21 day, read-out: TGI
# Summary of the method: (§5)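 Mice bearing NCI-H2122 xenografts were given MEK inhibitor, PI3K inhibitor, or both, orally once daily for 21 consecutive days at the doses labeled. Caliper tumor volumes were calculated as (L×W×W)/2. %TGI was derived from the AUC of the fitted growth curve per day relative to vehicle.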
# NCI-H2122 [13] = test: Antitumor activity against human NCI-H2122 cells xenografted in mouse assessed as tumor growth inhibition at 20 mg/kg, po administered once a day for 21 days; type: functional; conditions: NCI-H2122, 504 h, time 21 day, read-out: TGI; summary of the method: as §5
# A2058 [14] = test: Antitumor activity against human A2058 cells harboring BRAF V600E/PTEN deletion mutant xenografted in mouse assessed as increase in Bims level at 15 mg/kg, po administered every third day for 21 days and measured after 8 hrs post dose in presence of 4-(2-(1H-indazol-4-yl)-6-((4-(methylsulfonyl)piperazin-1-yl)methyl)thieno[3,2-d]pyrimidin-4-yl)morpholine by Western blot analysis; type: functional, organism-based; conditions: time 512.0 hrs
# A2058 [15] = test: Antitumor activity against human A2058 cells harboring BRAF V600E/PTEN deletion mutant xenografted in mouse assessed as decrease in tumor volume at 1.5 mg/kg, po administered once daily for 21 days in presence of GDC-0980 by digital calipers analysis; type: functional, organism-based; conditions: time 21.0 day
# Sequence of Serine/threonine-protein kinase Chk1 (O14757 whole entry): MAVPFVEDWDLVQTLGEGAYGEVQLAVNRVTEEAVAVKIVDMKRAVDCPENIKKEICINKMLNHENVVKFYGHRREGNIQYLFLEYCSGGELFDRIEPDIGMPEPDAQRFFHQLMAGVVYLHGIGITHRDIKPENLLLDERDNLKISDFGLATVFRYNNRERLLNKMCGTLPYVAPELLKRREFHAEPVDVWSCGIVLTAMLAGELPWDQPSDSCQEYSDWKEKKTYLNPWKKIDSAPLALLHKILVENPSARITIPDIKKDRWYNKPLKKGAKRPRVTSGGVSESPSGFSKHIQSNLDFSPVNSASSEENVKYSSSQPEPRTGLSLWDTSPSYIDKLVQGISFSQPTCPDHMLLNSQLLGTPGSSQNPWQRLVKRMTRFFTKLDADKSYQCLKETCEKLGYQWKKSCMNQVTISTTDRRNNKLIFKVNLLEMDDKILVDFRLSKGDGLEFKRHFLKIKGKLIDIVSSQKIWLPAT
# Sequence of G protein-coupled receptor kinase 5 (P34947 whole entry): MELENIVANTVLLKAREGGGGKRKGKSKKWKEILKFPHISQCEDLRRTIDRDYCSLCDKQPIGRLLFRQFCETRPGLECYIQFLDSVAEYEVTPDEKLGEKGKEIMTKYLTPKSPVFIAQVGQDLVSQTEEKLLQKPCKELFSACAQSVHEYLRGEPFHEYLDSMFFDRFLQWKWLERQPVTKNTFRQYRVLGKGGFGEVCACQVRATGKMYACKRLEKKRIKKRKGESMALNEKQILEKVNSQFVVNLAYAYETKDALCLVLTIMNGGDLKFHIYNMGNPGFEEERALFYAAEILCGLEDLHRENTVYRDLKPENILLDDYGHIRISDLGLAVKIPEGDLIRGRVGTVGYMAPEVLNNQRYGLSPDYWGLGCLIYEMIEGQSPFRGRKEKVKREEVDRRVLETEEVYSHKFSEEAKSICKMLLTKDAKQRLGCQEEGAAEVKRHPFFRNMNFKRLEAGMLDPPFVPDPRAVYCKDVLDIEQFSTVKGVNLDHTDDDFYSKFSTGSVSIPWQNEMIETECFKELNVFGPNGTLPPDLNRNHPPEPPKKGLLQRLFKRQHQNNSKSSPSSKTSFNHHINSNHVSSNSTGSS
# Sequence of Aurora kinase A (O14965 whole entry): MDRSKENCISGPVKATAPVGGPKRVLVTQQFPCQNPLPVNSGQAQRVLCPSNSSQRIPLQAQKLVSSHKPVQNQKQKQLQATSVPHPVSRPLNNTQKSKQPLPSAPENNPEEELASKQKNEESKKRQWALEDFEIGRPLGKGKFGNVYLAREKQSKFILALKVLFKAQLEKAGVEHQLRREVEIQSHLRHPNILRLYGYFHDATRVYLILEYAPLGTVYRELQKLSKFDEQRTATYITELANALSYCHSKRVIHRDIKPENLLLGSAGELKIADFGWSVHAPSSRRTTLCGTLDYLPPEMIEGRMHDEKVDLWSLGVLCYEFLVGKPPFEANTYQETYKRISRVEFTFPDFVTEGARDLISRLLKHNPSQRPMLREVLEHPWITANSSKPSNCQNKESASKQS
# Sequence of Insulin receptor (P06213 28-758 limits assumed): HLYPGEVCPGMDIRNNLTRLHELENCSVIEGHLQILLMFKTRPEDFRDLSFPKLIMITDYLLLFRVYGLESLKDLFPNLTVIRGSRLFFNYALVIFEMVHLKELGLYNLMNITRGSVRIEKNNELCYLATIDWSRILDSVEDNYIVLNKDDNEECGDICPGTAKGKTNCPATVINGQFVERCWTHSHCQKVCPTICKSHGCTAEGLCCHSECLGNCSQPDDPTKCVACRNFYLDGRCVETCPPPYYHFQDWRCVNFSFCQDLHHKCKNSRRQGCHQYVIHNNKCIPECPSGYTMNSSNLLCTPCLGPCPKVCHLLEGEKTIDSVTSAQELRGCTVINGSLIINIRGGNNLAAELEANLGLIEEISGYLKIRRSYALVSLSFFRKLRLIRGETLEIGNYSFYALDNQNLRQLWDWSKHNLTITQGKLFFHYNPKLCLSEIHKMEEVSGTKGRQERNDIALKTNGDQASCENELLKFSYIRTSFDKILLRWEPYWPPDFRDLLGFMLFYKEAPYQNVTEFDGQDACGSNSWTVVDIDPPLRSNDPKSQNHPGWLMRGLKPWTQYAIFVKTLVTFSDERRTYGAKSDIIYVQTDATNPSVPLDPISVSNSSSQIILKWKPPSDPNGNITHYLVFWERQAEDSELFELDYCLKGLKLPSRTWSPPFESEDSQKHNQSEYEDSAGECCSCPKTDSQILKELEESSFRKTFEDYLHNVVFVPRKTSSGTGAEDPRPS
# Sequence of Insulin receptor (P06213 763-1382 limits assumed): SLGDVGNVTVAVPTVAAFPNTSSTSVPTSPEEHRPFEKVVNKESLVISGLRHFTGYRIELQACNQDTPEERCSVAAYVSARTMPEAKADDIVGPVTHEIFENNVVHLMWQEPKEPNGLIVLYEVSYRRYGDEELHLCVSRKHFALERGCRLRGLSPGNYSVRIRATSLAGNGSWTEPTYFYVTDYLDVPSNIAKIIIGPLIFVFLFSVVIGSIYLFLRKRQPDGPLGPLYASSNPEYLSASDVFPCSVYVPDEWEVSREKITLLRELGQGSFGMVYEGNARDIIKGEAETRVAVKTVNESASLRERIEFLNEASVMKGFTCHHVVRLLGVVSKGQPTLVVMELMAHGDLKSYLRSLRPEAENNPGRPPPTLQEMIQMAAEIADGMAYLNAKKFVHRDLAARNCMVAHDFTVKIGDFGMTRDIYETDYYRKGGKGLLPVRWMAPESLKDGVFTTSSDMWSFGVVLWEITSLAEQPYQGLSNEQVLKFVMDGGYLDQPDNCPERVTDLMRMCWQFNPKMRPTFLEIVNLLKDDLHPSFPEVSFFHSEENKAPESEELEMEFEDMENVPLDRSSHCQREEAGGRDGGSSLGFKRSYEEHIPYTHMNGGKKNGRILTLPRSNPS
# Sequence of RAF proto-oncogene serine/threonine-protein kinase (P04049 whole entry): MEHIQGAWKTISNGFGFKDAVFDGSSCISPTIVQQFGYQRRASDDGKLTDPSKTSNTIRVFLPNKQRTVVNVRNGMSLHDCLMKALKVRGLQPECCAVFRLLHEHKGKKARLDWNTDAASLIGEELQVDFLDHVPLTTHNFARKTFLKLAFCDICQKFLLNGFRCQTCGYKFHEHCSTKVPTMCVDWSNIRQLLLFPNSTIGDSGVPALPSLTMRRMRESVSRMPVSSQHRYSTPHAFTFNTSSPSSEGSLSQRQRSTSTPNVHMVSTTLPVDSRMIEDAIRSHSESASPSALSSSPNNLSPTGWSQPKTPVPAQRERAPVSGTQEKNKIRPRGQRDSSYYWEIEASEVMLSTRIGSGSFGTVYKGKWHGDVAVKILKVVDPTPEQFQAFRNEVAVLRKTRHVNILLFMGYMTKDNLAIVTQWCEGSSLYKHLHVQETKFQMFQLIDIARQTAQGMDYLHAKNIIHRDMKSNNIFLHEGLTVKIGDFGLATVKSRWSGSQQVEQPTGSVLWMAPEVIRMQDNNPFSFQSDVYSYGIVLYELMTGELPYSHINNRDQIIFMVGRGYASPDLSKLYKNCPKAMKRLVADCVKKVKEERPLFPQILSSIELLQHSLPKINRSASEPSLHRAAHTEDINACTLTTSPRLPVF
# Sequence of Tyrosine-protein kinase Lyn (P07948 whole entry): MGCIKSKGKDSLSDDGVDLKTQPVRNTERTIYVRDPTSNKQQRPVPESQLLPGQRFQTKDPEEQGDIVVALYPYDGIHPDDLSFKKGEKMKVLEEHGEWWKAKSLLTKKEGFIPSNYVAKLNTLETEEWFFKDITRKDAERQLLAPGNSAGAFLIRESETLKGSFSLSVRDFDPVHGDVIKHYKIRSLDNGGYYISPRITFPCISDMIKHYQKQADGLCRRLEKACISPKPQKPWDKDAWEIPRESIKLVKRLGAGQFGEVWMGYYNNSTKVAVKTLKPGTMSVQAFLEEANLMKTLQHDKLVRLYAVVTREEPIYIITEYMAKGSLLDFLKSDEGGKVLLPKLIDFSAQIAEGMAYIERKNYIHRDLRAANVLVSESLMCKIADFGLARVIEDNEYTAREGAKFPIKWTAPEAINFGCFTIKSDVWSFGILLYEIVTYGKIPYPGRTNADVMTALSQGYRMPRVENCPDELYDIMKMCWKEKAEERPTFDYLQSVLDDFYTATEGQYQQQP
smiles,measurement,setting,value
O=C(c1ccc(F)c(F)c1Nc1ccc(I)cc1F)N1CC(O)([C@@H]2CCCCN2)C1 [COBIMETINIB],IC50,Aurora kinase A,> 10 µM
same,IC50,[1],> 10 µM
same,IC50,[2],> 10 µM
same,IC50,[3],> 10 µM
same,IC50,Insulin receptor,> 10 µM
same,IC50,[4],> 10 µM
same,inhibition in vivo at 2.5 mg/kg,[5],7%
same,inhibition in vivo at 10 mg/kg,[6],37%
same,inhibition in vivo at 5 mg/kg,LoVo,73%
same,inhibition in vivo at 5 mg/kg,[7],45%
same,inhibition in vivo at 10 mg/kg,EBC-1,40%
same,inhibition in vivo at 2.5 mg/kg,NCI-H460,32%
same,inhibition in vivo at 10 mg/kg,SK-OV-3,63%
same,Activity,NCI-H2122 [8],73%
same,Activity,RPMI-7951,60%
same,Activity,[9],60%
same,Activity,SK-MEL-28,60%
same,inhibition in vivo at 3 mg/kg,[10],69%
same,inhibition in vivo at 6 mg/kg,A2058 [11],73%
same,inhibition in vivo at 5 mg/kg,NCI-H2122 [12],75%
same,inhibition in vivo at 20 mg/kg,NCI-H2122 [13],61%
same,Activity,A2058 [14],Active
same,Activity,A2058 [15],Active
